Experimental data: ChEMBL document CHEMBL1137675, “Convenient one-pot synthesis of novel 2-substituted benzimidazoles, tetrahydrobenzimidazoles and imidazoles and evaluation of their in vitro antibacterial and antifungal activities” (2009)
Values after ≈ are worked out from the molar mass of the structure shown.

Legend:
Staphylococcus aureus [1] = assay: Antibacterial activity against Staphylococcus aureus MSSA 22 at 37 degC after 24 hrs by filter paper disk method; format: functional; conditions: for MIC: Staphylococcus aureus, MSSA 22, 24 h
Procedure, shortened: (§1)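 Compounds were taken from a 1 mg/ml DMSO stock and serially diluted two-fold over a 300 to 18.75 range, then loaded onto sterile 8 mm paper discs. Bacteria were grown overnight in nutrient broth at 37 °C, pelleted, and resuspended in sterile NSS to 10⁵ cfu/ml. About 0.1 ml was spread on NA plates. Plates were incubated 24 h at 37 °C with a solvent control disc, and inhibition zone diameter was read in mm.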

Salmonella typhimurium [2] = assay: Antibacterial activity against Salmonella Typhimurium MTCC 98 at 30 ug/disk at 37 degC after 24 hrs by filter paper disk method; format: functional, Salmonella enterica subsp. enterica serovar Typhimurium; conditions: Salmonella enterica, MTCC 98, 24 h; read-out: DIZ
Procedure, shortened: (§2)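 Chloramphenicol was given as a reference antibiotic disc. Bacteria were grown overnight in nutrient broth at 37 °C and adjusted to 10⁵ cfu/ml in sterile NSS. About 0.1 ml was spread on NA plates next to 8 mm discs, including a solvent disc. Plates were incubated 24 h at 37 °C, and zones of inhibition were measured in mm.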

Escherichia coli [3] = assay: Antibacterial activity against Escherichia coli K-12 at 30 ug/disk at 37 degC after 24 hrs by filter paper disk method; format: functional; conditions: K-12, 24 h, read-out: DIZ
Procedure, shortened: (§3)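 Disc diffusion on nutrient agar. Inoculum was grown overnight in NA broth at 37 °C, centrifuged, and resuspended in sterile NSS to 10⁵ cfu/ml; about 0.1 ml was spread per plate. Sterile 8 mm discs carried compound, with a 1 mg/ml DMSO stock diluted two-fold from 300 to 18.75. Controls were a solvent disc and a chloramphenicol disc. After 24 h at 37 °C, inhibition-zone diameter was read in mm.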

Bacillus subtilis [4] = assay: Antibacterial activity against Bacillus subtilis ATCC 6051 at 30 ug/disk at 37 degC after 24 hrs by filter paper disk method; format: functional; conditions: ATCC 6051, 24 h, read-out: DIZ; procedure, shortened: as §2
Salmonella typhimurium [5] = assay: Antibacterial activity against Salmonella Typhimurium MTCC 98 at 37 degC after 24 hrs by filter paper disk method; format: functional, Salmonella enterica subsp. enterica serovar Typhimurium; conditions: for MIC: Salmonella enterica, MTCC 98, 24 h; procedure, shortened: as §1
Bacillus subtilis [6] = assay: Antibacterial activity against Bacillus subtilis ATCC 6051 at 37 degC after 24 hrs by filter paper disk method; format: functional; conditions: for MIC: Bacillus subtilis, ATCC 6051, 24 h; procedure, shortened: as §1
Staphylococcus aureus [7] = assay: Antibacterial activity against Staphylococcus aureus MSSA 22 at 30 ug/disk at 37 degC after 24 hrs by filter paper disk method; format: functional; conditions: MSSA 22, 24 h, read-out: DIZ; procedure, shortened: as §3
Escherichia coli [8] = assay: Antibacterial activity against Escherichia coli K-12 at 37 degC after 24 hrs by filter paper disk method; format: functional; conditions: for MIC: Escherichia coli, K-12, 24 h; procedure, shortened: as §1
Trichoderma viride = assay: Antifungal activity against Trichoderma viride at 28 degC after 72 hrs; format: functional; conditions: for MIC: Trichoderma viride, 72 h
Procedure, shortened: (§4)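 Filamentous fungi were kept on SDA at 28 °C. Spores from 7-day cultures were suspended in sterile normal saline to about 10⁵ cfu/ml, and about 0.1 ml was spread on SDA plates. Compounds were serially diluted two-fold in DMSO and impregnated on 8 mm discs, with a solvent control disc on each plate. Plates were held at 28 °C for 72 h or more, and inhibition zone diameter was read in mm.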

Helminthosporium = assay: Antifungal activity against Helminthosporium oryzae 2537 ICAR at 28 degC after 72 hrs; format: functional; conditions: for MIC: Helminthosporium, 72 h; procedure, shortened: as §4
Aspergillus niger = assay: Antifungal activity against Aspergillus niger at 28 degC after 72 hrs; format: functional; conditions: for MIC: Aspergillus niger, 72 h; procedure, shortened: as §4
Penicillium sp. = assay: Antifungal activity against Penicillium sp. at 28 degC after 72 hrs; format: functional; conditions: for MIC: Penicillium sp., 72 h; procedure, shortened: as §4
Candida albicans = assay: Antifungal activity against Candida albicans IOA-109 at 37 degC after 18 to 48 hrs; format: functional; conditions: for MIC: Candida albicans, IOA-109

Structure (SMILES) | MIC (Staphylococcus aureus [1]) [mg/L] | MIC (Salmonella typhimurium [5]) [mg/L] | MIC (Bacillus subtilis [6]) [mg/L] | MIC (Escherichia coli [8]) [mg/L] | diameter of the inhibition zone (DIZ) (Trichoderma viride) [mm] | MIC (Trichoderma viride) [mg/L] | diameter of the inhibition zone (DIZ) (Staphylococcus aureus [1]) [mm] | diameter of the inhibition zone (DIZ) (Helminthosporium) [mm] | MIC (Helminthosporium) [mg/L] | diameter of the inhibition zone (DIZ) (Salmonella typhimurium [5]) [mm] | diameter of the inhibition zone (DIZ) (Bacillus subtilis [6]) [mm] | diameter of the inhibition zone (DIZ) (Aspergillus niger) [mm] | MIC (Aspergillus niger) [mg/L] | diameter of the inhibition zone (DIZ) (Penicillium sp.) [mm] | MIC (Penicillium sp.) [mg/L] | diameter of the inhibition zone (DIZ) (Candida albicans) [mm] | MIC (Candida albicans) [mg/L] | diameter of the inhibition zone (DIZ) (Escherichia coli [8]) [mm] | other results
O=C(N[C@H](CO)[C@H](O)c1ccc([N+](=O)[O-])cc1)C(Cl)Cl [CHLORAMPHENICOL] | 12.5 (≈ 38.7 µM) | 6 (≈ 18.6 µM) | 6 (≈ 18.6 µM) | 12.5 (≈ 38.7 µM) | – | – | – | – | – | – | – | – | – | – | – | – | – | – | zone of inhibition at 30 µg/disc (Salmonella typhimurium [2]): 20 mm; zone of inhibition at 30 µg/disc (Escherichia coli [3]): 25 mm; zone of inhibition at 30 µg/disc (Bacillus subtilis [4]): 24 mm; zone of inhibition at 30 µg/disc (Staphylococcus aureus [7]): 26 mm
CCCCCCCC/C=C\CCCCCCCc1nc2ccccc2[nH]1 | 150 (≈ 423 µM) | 75 (≈ 212 µM) | 75 (≈ 212 µM) | 150 (≈ 423 µM) | 6 | 75 (≈ 212 µM) | 18 | 12 | 150 (≈ 423 µM) | 14 | 21 | 16 | 150 (≈ 423 µM) | 18 | 75 (≈ 212 µM) | 19 | 75 (≈ 212 µM) | 16 | –
CCCCCCCC/C=C/CCCCCCCc1ncc[nH]1 | 150 (≈ 493 µM) | 75 (≈ 246 µM) | 37.5 (≈ 123 µM) | 150 (≈ 493 µM) | 4 | 75 (≈ 246 µM) | 15 | 12 | 150 (≈ 493 µM) | 11 | 19 | 12 | 150 (≈ 493 µM) | 17 | 150 (≈ 493 µM) | 18 | 75 (≈ 246 µM) | 11 | –
C=CCCCCCCCCc1nc2c([nH]1)CCCC2 | 75 (≈ 288 µM) | 75 (≈ 288 µM) | 75 (≈ 288 µM) | 37.5 (≈ 144 µM) | 7 | 37.5 (≈ 144 µM) | 18 | 11 | 150 (≈ 576 µM) | 11 | 18 | 12 | 37.5 (≈ 144 µM) | 18 | 75 (≈ 288 µM) | 18 | 75 (≈ 288 µM) | 17 | –
